Source: ChEMBL document CHEMBL2021821, “N-phosphonocarbonylpyrrolidine derivatives of guanine: a new class of bi-substrate inhibitors of human purine nucleoside phosphorylase” (J Med Chem, 2012)

Tests used:
[1] = target: T1, Purine nucleoside phosphorylase (Homo sapiens, UniProt P00491); test: Competitive inhibition of PNP in human MINO cells using MSEG as substrate by Dixon-plot analysis; format: cell-based
T1 sequence (P00491 whole entry): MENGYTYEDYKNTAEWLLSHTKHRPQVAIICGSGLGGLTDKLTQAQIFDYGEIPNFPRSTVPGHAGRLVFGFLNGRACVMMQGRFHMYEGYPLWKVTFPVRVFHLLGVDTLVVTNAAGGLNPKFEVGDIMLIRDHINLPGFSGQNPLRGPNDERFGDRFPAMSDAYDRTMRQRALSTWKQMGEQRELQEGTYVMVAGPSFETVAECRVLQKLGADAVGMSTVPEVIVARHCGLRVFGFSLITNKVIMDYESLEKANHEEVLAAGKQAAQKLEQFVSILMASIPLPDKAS

[2] = target: T1, Purine nucleoside phosphorylase; test: Competitive inhibition of human recombinant PNP using MSEG as substrate by Dixon-plot analysis
Outline: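 Human recombinant PNP. Assay mix was 50 mM Tris pH 7.5 with MESG at 40 or 80, constant 500 phosphate and inhibitor 0–500 nM. Enzyme addition started phosphorolysis, read at 360 nm for 5–7 min from initial rates. Ki was taken from Dixon plots (1/v vs [I]) over three independent measurements.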

[3] = target: T1, Purine nucleoside phosphorylase; test: Competitive inhibition of PNP in human MC116 cells using MSEG as substrate by Dixon-plot analysis; format: cell-based
[4] = target: T1, Purine nucleoside phosphorylase; test: Competitive inhibition of PNP in human HBL2 tumor cells using MSEG as substrate by Dixon-plot analysis; format: cell-based
[5] = target: T1, Purine nucleoside phosphorylase; test: Competitive inhibition of PNP in human DoHH2 cells using MSEG as substrate by Dixon-plot analysis; format: cell-based
[6] = target: T1, Purine nucleoside phosphorylase; test: Competitive inhibition of PNP in human AML cells obtained from patients using MSEG as substrate by Dixon-plot analysis; format: cell-based
[7] = target: T1, Purine nucleoside phosphorylase; test: Competitive inhibition of PNP in human RPMI8226 cells using MSEG as substrate by Dixon-plot analysis; format: cell-based, RPMI-8226
[8] = target: T1, Purine nucleoside phosphorylase; test: Competitive inhibition of PNP in human CML cells obtained from patients using MSEG as substrate by Dixon-plot analysis; format: cell-based
[9] = target: T1, Purine nucleoside phosphorylase; test: Competitive inhibition of PNP in human PBMC using MSEG as substrate by Dixon-plot analysis
[10] = target: T1, Purine nucleoside phosphorylase; test: Competitive inhibition of PNP in human Jurkat cells using MSEG as substrate by Dixon-plot analysis; format: cell-based
[11] = target: T1, Purine nucleoside phosphorylase; test: Competitive inhibition of PNP in human K562 cells using MSEG as substrate by Dixon-plot analysis; format: cell-based
[12] = target: T1, Purine nucleoside phosphorylase; test: Competitive inhibition of PNP in human HBL2 cells using MSEG as substrate by Dixon-plot analysis; format: cell-based
[13] = target: T1, Purine nucleoside phosphorylase; test: Competitive inhibition of PNP in human OPM2 cells using MSEG as substrate by Dixon-plot analysis; format: cell-based, OPM-2
[14] = target: T1, Purine nucleoside phosphorylase; test: Competitive inhibition of PNP in human SU-DHL-1 cells using MSEG as substrate by Dixon-plot analysis; format: cell-based
[15] = target: T1, Purine nucleoside phosphorylase; test: Inhibition of human recombinant PNP using MSEG as substrate preincubated with inhibitor within 10 to 20 mins measured after 5 mins by HPLC analysis
Outline: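 Recombinant human PNP (0.002 units) preincubated with inhibitor (0–250 nM) in 50 mM Tris pH 7.5 at 20 C for 0, 10 or 20 min. Then phosphate (final 500 µM) and MESG (final 20 µM) added; incubated 2 and 5 min at 25 C, aliquots quenched with HCl. MESG phosphorolysis measured by HPLC; activity expressed relative to no-inhibitor assays.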

| Ki [1] | Ki [2] | Ki [3] | Ki [4] | Ki [5] | Ki [6] | Ki [7] | Ki [8] | Ki [9] | Ki [10] | Ki [11] | Ki [12] | Ki [13] | Ki [14] | IC50 [15] | SMILES |
| --- | --- | --- | --- | --- | --- | --- | --- | --- | --- | --- | --- | --- | --- | --- | --- |
| 30 nM | 25 nM | 50 nM | 100 nM | 50 nM | 60 nM | 50 nM | 77 nM | 20 nM | 16 nM | 60 nM | 98 nM | 78 nM | 38 nM | – | Nc1nc2c(ncn2[C@H]2CCN(C(=O)P(=O)(O)O)C2)c(=O)[nH]1 |
| 10 nM | 7 nM | 11 nM | 24 nM | 6 nM | 12 nM | 20 nM | 14 nM | 10 nM | 10 nM | 10 nM | 16 nM | 16 nM | 11 nM | 10 nM | Nc1nc2c(ncn2[C@@H]2CN(C(=O)P(=O)(O)O)C[C@@H]2O)c(=O)[nH]1 |
